Consider 2 compounds from ChEMBL document CHEMBL3044661, “Antifungal clerodane diterpenes from Macaranga monandra (L) Muell. et Arg. (Euphorbiaceae)” (J Agric Food Chem, 2003).

Series [1] deals with Colletotrichum acutatum. Briefly: Growth stimulation of Colletotrichum acutatum at low concentration by microtiter assay. The series is classed as organism-based. Particulars: in vivo. In short, it runs like this: (§1)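 96-well broth microassay. Conidia came from 7–10-day PDA cultures, were filtered through miracloth and set photometrically (625 nm %T curve) to 1.0×10^6 conidia/mL. Final doses were 0.3, 3.0 and 30.0 µM, in duplicate. Plates ran at 24 ± 1 °C with a 12-h photoperiod. A620 was read at 48 and 72 h. Percent inhibition (n = 4) was taken relative to untreated growth controls (n = 32). Split-plot design, replicated twice in time.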

Series [2] concerns Colletotrichum gloeosporioides. Briefly: Growth stimulation of Colletotrichum gloeosporioides at low concentration by microtiter assay. It is filed as organism-based. Particulars: in vivo. An outline of the steps: as §1
In a further series the test system is Fusarium oxysporum. Description: Growth inhibition of Fusarium oxysporum at < / = 30 uM after 48 to 72 hr by microtiter assay. It is filed as functional, organism-based. In short, it runs like this: as §1
Series [3] has as its system Colletotrichum gloeosporioides. Briefly: Growth inhibition of Colletotrichum gloeosporioides at < / = 30 uM after 48 to 72 hr by microtiter assay. It is filed as functional, organism-based. An outline of the steps: as §1
Series [4] deals with Colletotrichum fragariae. Description: Growth inhibition of Colletotrichum fragariae at < / = 30 uM after 72 hr by microtiter assay. It is filed as functional, organism-based. An outline of the steps:
as §1

A further series deals with Botrytis cinerea. Description: Growth inhibition of Botryotinia fuckeliana at 30 uM after 48 hr by microtiter assay. The series is classed as functional. The conditions noted are these: read-out: GI. An outline of the steps: as §1
For series [5], the system named is Colletotrichum acutatum. Description: Growth inhibition of Colletotrichum acutatum at < / = 30 uM after 48 to 72 hr by microtiter assay. It is filed as functional, organism-based. In short, it runs like this:
as §1

A further series concerns Diaporthe ampelina. Description: Growth inhibition of Diaporthe ampelina at 30 uM after 120 hr by microtiter assay. The series is classed as functional. The conditions noted are these: read-out: GI. An outline of the steps: (§2)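 96-well broth microassay against Phomopsis viticola or P. obscurans. Conidial inoculum was filtered and photometrically set to 1.0×10^6 conidia/mL. Final doses were 0.3, 3.0 and 30.0 µM, in duplicate. Incubation was at 24 ± 1 °C with a 12-h photoperiod, and A620 was recorded at 120 h. Mean percent inhibition (n = 4) was taken against untreated positive controls (n = 32). Split-plot design, replicated twice in time.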

Series [6] deals with Phomopsis obscurans. Description: Growth inhibition of Phomopsis obscurans at 30 uM after 120 hr by microtiter assay. It is filed as functional. Particulars: Paraphomopsis obscurans, read-out: GI. In short, it runs like this:
as §2

Series [7] relates to Colletotrichum gloeosporioides. Description: Antifungal activity against Colletotrichum gloeosporioides assessed as zone of inhibition at 100 ug/ml after 4 days by TLC bioautographic analysis. The series is classed as functional. Particulars: 96 h, read-out: IZ. In short, it runs like this: (§3)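 TLC bioautography on silica gel GF plates with fluorescent indicator. Compounds were spotted in a dose series at final 3.12–100 µg/mL. Plates were sprayed three times with conidia at final 3.0×10^5 conidia/mL in potato-dextrose broth with 0.1% Tween-80, then held in a moisture chamber at 24 ± 1 °C with a 12-h photoperiod. Inhibition zones (mm) were read at 4 d and reported as mean ± SD.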

Series [8] relates to Colletotrichum fragariae. Briefly: Antifungal activity against Colletotrichum fragariae assessed as zone of inhibition at 50 ug/ml after 4 days by TLC bioautographic analysis. The series is classed as functional. The conditions noted are these: 96 h, read-out: IZ. In short, it runs like this: as §3
The test system of series [9] is Colletotrichum fragariae. Description: Antifungal activity against Colletotrichum fragariae assessed as zone of inhibition at 25 ug/ml after 4 days by TLC bioautographic analysis. The conditions noted are these: 96 h, read-out: IZ. The series is classed as functional. An outline of the steps:
as §3

For series [10], the system named is Colletotrichum fragariae. Description: Antifungal activity against Colletotrichum fragariae assessed as zone of inhibition at 100 ug/ml after 4 days by TLC bioautographic analysis. It is filed as functional. Particulars: 96 h, read-out: IZ. In short, it runs like this: as §3
Series [11] deals with Phomopsis obscurans. Briefly: Growth stimulation of Phomopsis obscurans at low concentration by microtiter assay. The series is classed as organism-based. The conditions noted are these: paraphomopsis obscurans, in vivo. In short, it runs like this:
as §2

Structures are written as SMILES. Calls of active or inactive are those of the source. No cut-off for these calls is given here.

For `CC1=CCC[C@@H]2[C@@](C)(CC/C(C)=C/C(=O)O)[C@H](C)CC[C@@]12C` [KOLAVENIC ACID], the Activity result with Colletotrichum acutatum [1] is “Dose-dependent effect and tde”; in [2], “Dose-dependent effect and tde”; in the series on Phomopsis obscurans [11], “Dose-dependent effect and tde”. Further, the “growth inhibition (GI)” value (in the series on Fusarium oxysporum; in series [3]; with Colletotrichum fragariae [4]; in the series on Colletotrichum acutatum [5]) was “inactive” in each case. Also, the inhibition of growth at 30 µM in the series with Botrytis cinerea was 23%; in the series on Diaporthe ampelina, 50%; with Phomopsis obscurans [6], 26%. Besides, the zone of inhibition at 100 µg/mL turned out to be 9.5 mm in [7] and 9 mm in the series with Colletotrichum fragariae [10]. Moreover, the zone of inhibition at 50 µg/mL with Colletotrichum fragariae [8] was 8.5 mm. Also, the zone of inhibition at 25 µg/mL in the series on Colletotrichum fragariae [9] worked out at 5 mm.
As to `CC1=CC(=O)C[C@@H]2[C@@](C)(CC/C(C)=C/C(=O)O)[C@H](C)CC[C@@]12C` [2-OXO-KOLAVENIC ACID], the Activity result in the series with Colletotrichum acutatum [1] was “Dose-dependent effect and tde”; in series [2], “Dose-dependent effect and tde”; in the series with Phomopsis obscurans [11], “Dose-dependent effect and tde”. The “growth inhibition (GI)” value (in the series with Fusarium oxysporum; in series [3]; in the series with Colletotrichum fragariae [4]; in the series on Colletotrichum acutatum [5]) was “inactive” throughout. Besides, the inhibition of growth at 30 µM with Botrytis cinerea came out at 23%; in the series with Diaporthe ampelina, 46%; in the series on Phomopsis obscurans [6], 8%. In addition, the zone of inhibition at 100 µg/mL in series [7] turned out to be 0 mm; in the series on Colletotrichum fragariae [10] it was 8 mm. The zone of inhibition at 50 µg/mL in the series on Colletotrichum fragariae [8] came to 8 mm. In addition, the zone of inhibition at 25 µg/mL in the series on Colletotrichum fragariae [9] was found to be 6 mm.
